Assay results: ChEMBL document CHEMBL3112493, “Synthesis of 2,6-disubstituted benzylamine derivatives as reversible selective inhibitors of copper amine oxidases” (Bioorg Med Chem, 2014)
Calls of active or inactive are those of the source. The calls are words filed in the database; no cut-off is given here.

Key:
[1] = target: T1, Protein-lysine 6-oxidase (Sus scrofa, UniProt P45845); test: Inhibition of porcine aorta lysyl oxidase preincubated for 30 mins followed by substrate addition
T1 sequence (P45845 whole entry): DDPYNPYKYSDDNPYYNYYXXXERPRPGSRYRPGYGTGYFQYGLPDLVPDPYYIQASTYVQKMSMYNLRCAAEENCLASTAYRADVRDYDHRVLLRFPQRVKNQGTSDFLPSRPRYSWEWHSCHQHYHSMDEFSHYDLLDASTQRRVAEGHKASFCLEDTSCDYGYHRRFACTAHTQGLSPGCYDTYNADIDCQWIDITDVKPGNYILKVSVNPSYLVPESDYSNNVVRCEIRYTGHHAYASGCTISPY
Method in brief: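 Porcine aorta lysyl oxidase, prepared in-house. Enzyme was preincubated with inhibitor at 6 concentrations for 30 min at 30 °C. Saturating tritiated protein-bound lysine substrate was then added and activity was measured radiochemically. In some cases H2O2 production was followed instead, by the 4-aminoantipyrine method.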

[2] = organism: Sus scrofa; test: Reversible inhibition of porcine serum BAO using [7-14C]-benzylamine as substrate assessed as residual activity at 4 times IC50 preincubated for 5 mins followed by 10 fold dilution relative to control
Method in brief: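 Solutions were diluted 1:10 and 1:100, and portions were dialyzed against water at 4 °C for 24 h. Activity was read with saturating [7-14C]benzylamine; the reaction was stopped with 3 N HCl and labeled benzaldehyde extracted into ethyl acetate and counted.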

[3] = target: T2, Amine oxidase [flavin-containing] B (Rattus norvegicus, UniProt P19643); test: Inhibition of rat liver MAO-B using 2-phenyl[1-14C]-ethylamine/[7-14C]-benzylamine as substrate preincubated for 30 mins followed by substrate addition
T2 sequence (P19643 whole entry): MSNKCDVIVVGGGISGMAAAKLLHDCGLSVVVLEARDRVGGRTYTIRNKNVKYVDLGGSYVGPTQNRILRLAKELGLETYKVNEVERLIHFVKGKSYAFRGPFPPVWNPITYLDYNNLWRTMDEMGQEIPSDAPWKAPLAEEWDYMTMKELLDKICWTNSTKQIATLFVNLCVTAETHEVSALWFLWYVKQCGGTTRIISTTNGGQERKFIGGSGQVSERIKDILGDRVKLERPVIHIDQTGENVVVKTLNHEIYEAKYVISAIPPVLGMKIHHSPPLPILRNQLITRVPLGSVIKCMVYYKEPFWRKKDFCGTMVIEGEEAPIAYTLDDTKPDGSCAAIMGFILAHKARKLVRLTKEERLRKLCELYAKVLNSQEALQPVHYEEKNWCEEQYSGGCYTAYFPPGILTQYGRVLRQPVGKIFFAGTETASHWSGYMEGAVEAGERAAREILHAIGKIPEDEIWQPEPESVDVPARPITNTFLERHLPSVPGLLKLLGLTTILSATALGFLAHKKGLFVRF
Method in brief: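 MAO B source was rat liver mitochondria, obtained by 1:10 homogenization in 0.01 M phosphate pH 7.4 with 0.25 M sucrose, then centrifugation at 1000g and 10,000g (20 min each). Mitochondria were preincubated with inhibitor (6 concentrations) for 30 min at 30 °C. Saturating 2-phenyl[1-14C]ethylamine was then added and activity measured radiochemically.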

[4] = Inhibition of porcine serum BAO using [7-14C]-benzylamine as substrate preincubated for 30 mins followed by substrate addition; set-up: species or system Sus scrofa
Method in brief: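 Porcine serum benzylamine oxidase was preincubated with inhibitor at 6 concentrations for 30 min at 30 °C. [7-14C]Benzylamine was then added at a saturating level and radiochemical activity was measured. In some cases H2O2 formation was followed by the 4-aminoantipyrine method.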

[5] = target: T3, Diamine oxidase [copper-containing] (Sus scrofa, UniProt Q9TRC7); test: Inhibition of porcine kidney DAO using [1,4-14C]-putrescine as substrate preincubated for 30 mins followed by substrate addition
T3 sequence (Q9TRC7 whole entry): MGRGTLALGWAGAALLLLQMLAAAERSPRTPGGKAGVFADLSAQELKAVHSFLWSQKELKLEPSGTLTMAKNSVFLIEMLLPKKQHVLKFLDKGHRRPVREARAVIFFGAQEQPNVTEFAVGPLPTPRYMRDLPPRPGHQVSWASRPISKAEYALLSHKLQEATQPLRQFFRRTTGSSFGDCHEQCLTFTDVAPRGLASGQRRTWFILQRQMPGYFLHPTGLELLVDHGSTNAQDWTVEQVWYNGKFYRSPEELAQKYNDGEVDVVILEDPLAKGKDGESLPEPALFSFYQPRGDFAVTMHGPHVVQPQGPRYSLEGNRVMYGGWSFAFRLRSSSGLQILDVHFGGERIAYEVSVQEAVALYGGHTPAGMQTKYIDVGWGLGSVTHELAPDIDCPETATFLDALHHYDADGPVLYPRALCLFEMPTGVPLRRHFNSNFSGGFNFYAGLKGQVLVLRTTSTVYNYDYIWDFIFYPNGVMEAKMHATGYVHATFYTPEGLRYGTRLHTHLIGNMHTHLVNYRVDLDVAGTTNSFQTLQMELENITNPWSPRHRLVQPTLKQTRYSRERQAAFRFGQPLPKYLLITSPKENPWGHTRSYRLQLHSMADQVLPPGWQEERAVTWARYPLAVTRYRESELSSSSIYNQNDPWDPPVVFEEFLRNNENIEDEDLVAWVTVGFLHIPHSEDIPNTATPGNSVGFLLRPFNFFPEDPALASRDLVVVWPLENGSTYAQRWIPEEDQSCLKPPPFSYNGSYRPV
Method in brief: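 Porcine kidney diamine oxidase was preincubated with inhibitor at 6 concentrations for 30 min at 30 °C. Saturating [1,4-14C]putrescine was then added and activity was determined radiochemically. In some cases H2O2 production was measured by the 4-aminoantipyrine method.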

[6] = organism: Sus scrofa; test: Mixed-type inhibition of porcine serum BAO using [7-14C]-benzylamine as substrate by Lineweaver-Burk plot analysis
[7] = Acute toxicity in ip dosed Swiss mouse assessed as appearance of tonic-clonic convulsion followed by respiratory block measured after 15 to 20 mins; format: organism-based; details: in vivo
[8] = organism: Sus scrofa; test: Non-competitive inhibition of porcine serum BAO using [7-14C]-benzylamine as substrate by Lineweaver-Burk plot analysis
[9] = Half life in rat; format: ADME, organism-based; details: in vivo
[10] = Oral bioavailability in rat; format: ADME, organism-based; details: in vivo

SMILES	IC50 [1]	Activity [2]	IC50 [3]	IC50 [4]	IC50 [5]	inhibition mode (qualitative) [6]	LD50 [7]	inhibition [8]	half-life [9]	bioavailability [10]
COc1cccc(OC)c1CN.Cl	> 1000 µM	> 80%	190 µM	120 µM	> 1000 µM	Active	120 mg/kg			
NCc1c(O)cccc1O	> 1000 µM		> 1000 µM	> 1000 µM	> 1000 µM					
CCCc1cccc(CCC)c1CN.Cl	> 1000 µM	> 80%	> 1000 µM	15 µM	> 1000 µM	Active	55 mg/kg			
CCCCc1cccc(CCCC)c1CN.Cl	> 1000 µM	> 80%	> 1000 µM	14 µM	> 1000 µM	Active	54 mg/kg			
CCCOc1cccc(OCCC)c1CN.Cl	> 1000 µM	50%	> 1000 µM		> 1000 µM	Active	37 mg/kg			
NCc1ccccc1CO	> 1000 µM		> 1000 µM	> 1000 µM	> 1000 µM					
COCc1cccc(COC)c1CN.Cl	> 1000 µM	> 80%	> 1000 µM	> 1000 µM	> 1000 µM	Active	240 mg/kg			
NCc1ccccc1O	> 1000 µM		> 1000 µM	> 1000 µM	> 1000 µM					
CCOc1cccc(OCC)c1CN.Cl	> 1000 µM	50%	> 1000 µM	0.18 µM	> 1000 µM	Active	74 mg/kg			
CCOc1ccccc1CN	> 1000 µM		> 1000 µM	> 1000 µM	> 1000 µM					
Cl.NCc1c(OCCCO)cccc1OCCCO	> 1000 µM	50%	> 1000 µM	0.55 µM	> 1000 µM	Active	690 mg/kg			
Cl.NCc1c(OCCCCO)cccc1OCCCCO	> 1000 µM	50%	> 1000 µM	0.066 µM	> 1000 µM	Active	540 mg/kg			
CCOCc1cccc(COCC)c1CN	> 1000 µM		> 1000 µM	> 1000 µM	> 1000 µM					
CCCCOc1cccc(OCCCC)c1CN.Cl	> 1000 µM	50%	> 1000 µM	0.14 µM	> 1000 µM		25 mg/kg	Active		
CC(C)Oc1cccc(OC(C)C)c1CN	> 1000 µM		> 1000 µM	> 1000 µM	> 1000 µM					
CCc1cccc(CC)c1CN.Cl	> 1000 µM	> 80%	> 1000 µM		> 1000 µM	Active	92 mg/kg			
CCOc1cncc(OCC)c1CN									2 h	51.5%
Cl.NCc1c(OCCO)cccc1OCCO	> 1000 µM	50%	> 1000 µM	2.6 µM	> 1000 µM	Active	> 1000 mg/kg			
